Results reported in the array DNA melting data of Ke et al. (doi:10.1101/2024.01.08.574731).

Key:
[1] = folding enthalpy; higher = less favourable; fluorescence melt of hairpins on a sequencing array, two-state fit; settings: sodium 0.088 M
How it was run: (§1)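 Library hairpins on a sequenced MiSeq flow cell carried annealed Cy3 and quencher oligos, and their Cy3 fluorescence was imaged in 50 mM Na-HEPES pH 8.0 with 25 mM NaCl, in 2.5 °C steps up to 60 °C. Signals were normalised to Cy3 before quenching and to control constructs. Melting temperature and folding enthalpy were obtained from bootstrapped two-state fits, combined by inverse-variance weighting across four replicates, and the fitted temperatures were then raised by 9.35 °C to match UV melts.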

[2] = melting temperature; fluorescence melt of hairpins on a sequencing array, two-state fit, raised by 9.35 °C to match UV melts; settings: sodium 0.088 M
How it was run: as §1

Sequence	folding enthalpy [1] [kcal/mol]	Tm [2] [°C]
GCAGCTTCGAAAGAATGC (((..(((....))))))	-12.8	29.1
GGTACACGAAAGTGACC (((.(((....))))))	-18.4	46.4
GCGGAAGTCCGC ((((....))))	-20.9	56
GATCTATTCTTAGATC ((((((....))))))	-40.9	44.8
GCCATGCGAAAGCACAGC ((..(((....)))..))	-11.2	36.6
GCACCCCGAAAGGGATGC (((.(((....))).)))	-40.6	57.5
GTCGCCGGAAACGACGAC ((((.((....)).))))	-43.5	57.5
GGATCGCGAAAGCGTCC (((.(((....))))))	-22.7	52.6
GAGGCCGAAAGGCTACTC ((((((....)))..)))	-11.7	42.9
GACGATGGAAACGTTGTC (((.(.(....).).)))	-22.2	34
GTATCCGAAAGGAGGTAC ((((((....)))..)))	-10.3	28.5
CGCCACGGAAACGTTGCG (((.(((....))).)))	-33.4	51.1
GCGAGCGAAAGCTGCCGC ((((((....)))..)))	-13.1	53.5
GGTTATCGAAAGATGACC (((.(((....))).)))	-48.6	51.7
GTCGCGCGAAAGCGGAC (((.(((....))))))	-15.4	56.5
GTTGTAGGAAACTACGAC ((.((((....)))).))	-26	45.8
GATCCAAATTGGATC ((((((...))))))	-31.8	48.3
GTCGGTGGAAACACTGAC (((.(((....))).)))	-40.6	54.4
GCAAGTCGAAAGACGTGC (((.(((....))).)))	-39.8	55.8
GCGCATCGAAAGATCCGC (((.(((....))).)))	-28.5	47.8
GACGAGGGAAACTTCGTC (((((.(....).)))))	-40.8	49
GTATGTCGAAAGACTAC (((.(((....))))))	-19.2	41.3
GAAGCCCGAAAGGGATTC (((.(((....))).)))	-42.4	61.4

Sequence	folding enthalpy [1] [kcal/mol]	Tm [2] [°C]
GCAAGGCGAAAGCGTGGC ((.(.((....)).).))	-20.2	46.9
GATCTTTTGAAAGATC ((((((....))))))	-28.3	44.7
GTGGCCCGAAAGGGCAC (((.(((....))))))	-10.3	62
GAGCGAGGAAACTCGTTC ((.((((....)))).))	-27	48.8
GATCGGTCGCCCGATC ((((((....))))))	-54.5	57.4
GGCCCATCGAAAGATGCC (((..(((....))))))	-12.4	34.6
GTCATGGGAAACCACGAC (((.(((....))).)))	-31.9	39.9
GAGCGGGGAAACCCGTTC ((.((((....)))).))	-20.1	53
GACCACCGAAAGGTTGTC (((.(((....))).)))	-32.2	48.2
GTAGTTCCGAAAGGATAC (((..(((....))))))	-11.6	27.7
GCGATCGAAAGATTCCGC ((((((....)))..)))	-23.8	33.7
GCCACAGGAAACTACGGC (((..((....))..)))	-30.8	39.5
GTCTAAGGAAACTTAGGC (.(((((....))))).)	-25.5	38.1
GCATACGGAAACGTGTGC (((.(((....))).)))	-50.6	55
GGCTTCGCGAAAGCGGCC (((..(((....))))))	-16.4	48.8
GGCACACGAAAGTGGCC (((.(((....))))))	-23.2	62.2
GATGCGGGAAACTGCGTC ((.((.(....).)).))	-21.1	44.2
GGTCAGGGAAACCTAACC (((.(((....))).)))	-24.6	33.6
GACCGCGGAAACGCGACC (..((((....))))..)	-7.67	28.9
GATACGCGAAAGCGATC (((.(((....))))))	-13.1	37.7
GATCTAGAACTAGATC ((((((....))))))	-34.2	44.9
GCGACGAATCGC ((((....))))	-13.1	49.6
GAGGTTGGAAACGATCTC (((.(.(....).).)))	-17.3	29.5

Sequence	folding enthalpy [1] [kcal/mol]	Tm [2] [°C]
GTATGTGGAAACGCATAC (((((.(....).)))))	-29.7	46.9
GCGCTTCGAAAGAATCGC (((.(((....))).)))	-41.3	51.8
GGCGTTGGAAACAGCGCC ((((.((....)).))))	-52.1	60.9
GCAATGCGAAAGCGTAGC ((.(.((....)).).))	-15.8	42.7
GATCACCCATGTGATC ((((((....))))))	-33.8	55.7
GAGTAGGGAAACCTATTC ((.((((....)))).))	-25.5	32.5
GTCGACGAAAGTCGTGAC ((((((....)))..)))	-10	43.6
GGAGTCGGAAACGGCTCC ((((.((....)).))))	-45.8	61
GGAAGCGGAAACACTTCC (((((.(....).)))))	-32.9	44.3
GCTTTTCGAAAGAACAGC (((.(((....))).)))	-31.8	42.8
GGTCCGCGAAAGCGAACC (((.(((....))).)))	-28.1	57.5
GTAACCCGAAAGGGATAC (((.(((....))).)))	-23.4	48.6
GGATCTGGAAACAGATTC (.(((((....))))).)	-28.9	46.2
GTATGCGCGAAAGCGTAC (((..(((....))))))	-9.22	31.3
GACCTTGGAAACAAGGTC (((((((....)))))))	-40.6	63
GATCTTCGAGAAGATC ((((((....))))))	-42	50.8
GGGAGAGGAAACTCTCCC (((((((....)))))))	-42.9	64.8
GCCCCACGAAAGTGTGGC (((.(((....))).)))	-35.9	57.9
GCATTGCGAAAGCTCTGC (((..((....))..)))	-23.5	39.2
CGGCTTCGGAAACGACCG (((..(((....))))))	-18.2	37.9
GCCTGTCGAAAGACTGGC (((.(((....))).)))	-39.1	61.2
GGGCGCACGAAAGTGCCC (((..(((....))))))	-12.1	57
GCGCGCGAAAGCGTACGC ((((((....)))..)))	-17.5	61.5

Sequence	folding enthalpy [1] [kcal/mol]	Tm [2] [°C]
GAACAACGAAAGTTCTTC (((.(((....))).)))	-29.8	38.7
GATAGACGAAAGTCCATC (((.(((....))).)))	-13.3	35.1
GTCATTGAAAAATGAC ((((((....))))))	-38.6	51.9
GCATCCGGAAACGGACAC (..((((....))))..)	-12.7	21.6
CGTGTACGGAAACGTACG (((..(((....))))))	-8.98	46
GGTTCCGAAAGGAGAACC ((((((....)))..)))	-24.5	45.1
GCTCTGCGAAAGCACTGC ((..(((....)))..))	-10.7	31.6
GAAATGGGAAACTATTTC (((((.(....).)))))	-23	33.7
GTCGTGGGAAACCACAAC ((.((((....)))).))	-15.7	40.3
GGCAGTGGAAACGCTGTC (.(((.(....).))).)	-23.4	44.5
GCAAGGCGAAAGCCAAGC ((..(((....)))..))	-13.8	50.1
GCGATCGAAAGATACGC ((((((....))).)))	-25.5	50.1
GATCTCAGTAGAGATC ((((((....))))))	-37.4	54.1
GATCCTCAGTAGGATC ((((((....))))))	-35.4	49.9
GGACTAGGAAACCAGTCC (((((.(....).)))))	-31	44.8
GTCCTCGAAAGAGGTGAC ((((((....)))..)))	-11.6	35.5
GACCCGACGAAAGTCGTC (((..(((....))))))	-6.62	25.9
GATCTGACGCCAGATC ((((((....))))))	-33.5	48.6
GGGCCTGGAAACAGGCTC (.(((((....))))).)	-15.9	61.6
ACGTGGAAACACGT (((((....)))))	-22	55.5
GAAAAACGAAAGTTTTC (((.(((....))))))	-15.7	36.9
GATCTGCCCGCAGATC ((((((....))))))	-46.4	59.7
GGAAATCGAAAGATTCC (((.(((....))))))	-20.9	40.4
